Converted amounts (≈) assume the structure as drawn.
Key:
[1] = tested on: Rattus norvegicus; test: inhibition of histamine stimulated gastric secretion in lumen perfused stomach of anesthetized rats at 1 mg/kg intravenously; type: functional; details: route intravenous
How it was run: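 Abdomen opened; gastric lumen perfused with saline throughout. Secretion stimulated by iv histamine infusion, 3 mg/kg/h. Perfusate acid titrated with 25 mM NaOH by autotitrator. n = 2.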

[2] = tested on: Helicobacter pylori; test: Evaluated for antimicrobial activity against Helicobacter pylori; type: functional
How it was run: (§1)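 Agar dilution. Test strain precultured on Brucella agar with 3% horse serum and 2% starch, 37 °C, 3 days. Suspended in buffered saline to McFarland no. 1, diluted 10²-fold, then spotted by multipoint replicator onto Brucella agar plus 7% lysed horse blood carrying serial 2-fold drug dilutions. Incubated 37 °C, 3 days, 10% CO₂. MIC taken as lowest concentration stopping macroscopic colonial growth.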

[3] = species on record: Cavia porcellus; test: inhibition of the histamine stimulated […] response in the isolated guinea pig right atrium at 1x 10 e-6 g/mL; type: functional, Cardiac atrium
How it was run: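 Isolated atrium; beating rate and contraction amplitude recorded via transducer and polygraph. Histamine hydrochloride 1 × 10^-6 g/mL added to bath and rate increase measured. Percent inhibition from histamine-induced rate increases before versus 30 min after compound.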

[4] = tested on: Helicobacter pylori; test: minimum inhibitory concentration was determined against Helicobacter pylori. the value in parentheses is range; type: functional, organism-based
How it was run: as §1, with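 “growth. Mean and range from 10 strains (8001, 8003, 8004, 8007, 8008, 8009, 8011, 9005, FP1530, FP1532).” for “growth.”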

Compound | inhibition in vivo at 1 mg/kg [1] [%] | MIC [2] [µg/mL] | Inhibition [3] [%] | MIC [4] [µg/mL]
CCCCNC(=O)Nc1nc(-c2ccc(CNC(C)=O)o2)cs1 | 9 | > 100 | 0 | 
CC(=O)NCc1ccc(-c2csc(N/C(N)=N/C(C)C)n2)o1 | 32 | 2.9 (≈ 9.02 µM) | 27 | 
CC/N=C(\N)Nc1nc(-c2ccc(CNC(C)=O)o2)cs1 | 79 | 3.13 (≈ 10.2 µM) | 51 | 
CCC/N=C(\N)Nc1nc(-c2ccc(CNC(C)=O)o2)cs1 | 97 | 1.67 (≈ 5.2 µM) | 81 | 
CN/C(=N\CCSCc1nc[nH]c1C)NC#N [CIMETIDINE] | 53 | 1130 (≈ 4480 µM) | 43 | 
CC(=O)NCc1ccc(-c2nc(N=C(N)N)sc2C)o1 | 3 | 76 (≈ 259 µM) | 10 | 
CC(=O)NCc1ccc(-c2csc(CN(C)C)n2)o1 | 4 | > 200 | 6 | 
C/N=C(\N)Nc1nc(-c2ccc(CNC(C)=O)o2)cs1 | 24 | 12.5 (≈ 42.6 µM) | 25 | 
BISMUTH SUBCITRATE |  |  |  | 18
CCCCCC/N=C(\N)Nc1nc(-c2ccc(CNC(C)=O)o2)cs1 | 44 | 0.11 (≈ 0.303 µM) | 79 | 
CC(=O)NCc1ccc(-c2csc(/N=C(\N)S)n2)o1 | 11 | > 200 | 0 | 
CCCC/N=C(\N)Nc1nc(-c2ccc(CNC(C)=O)o2)cs1 | 45 | 0.21 (≈ 0.626 µM) | 78 | 
Cc1ncc([N+](=O)[O-])n1CCO [METRONIDAZOLE] |  | 5.4 (≈ 31.6 µM) |  | 
CC(=O)NCc1ccc(-c2csc(NC3=NCCN3)n2)o1 | 18 | > 100 | 8 | 

From ChEMBL document CHEMBL1130326, “Anti-Helicobacter pylori agents. 1. 2-(Alkylguanidino)-4-furylthiazoles and related compounds” (1997)
